Eleven compounds from ChEMBL document CHEMBL1772954, “Antifungal, cytotoxic and SAR studies of a series of N-alkyl, N-aryl and N-alkylphenyl-1,4-pyrrolediones and related compounds” (Bioorg Med Chem, 2011) can be followed below.

Values after ≈ are worked out from the molar mass of the structure shown.

Holding throughout (assay type): functional
One assay concerns Candida albicans. Put plainly: Antifungal activity against Candida albicans ATCC 10213. A digest of the protocol: (§1)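 CLSI M27-A3 broth microdilution in RPMI-1640 buffered to pH 7.0 with MOPS. Inoculum 1-5 × 10^3 CFU/mL. Compound twofold dilutions from 250 to 0.24 µg/ml, final DMSO <1%. Incubated at 35 °C in a moist, dark chamber and read at 48 h. MIC is the lowest concentration giving total growth inhibition. For MFC, 5 µL from clear wells was plated in duplicate on SDA; MFC is the lowest concentration with no growth.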

The subject of the next assay is Candida tropicalis. Put plainly: Antifungal activity against Candida tropicalis C 131 2000. The method, boiled down:
as §1

A further assay relates to Saccharomyces cerevisiae. The assay is described as follows: Antifungal activity against Saccharomyces cerevisiae ATCC 9763. The method, boiled down: as §1
In the next assay the test system is Cryptococcus neoformans. The assay is described as follows: Antifungal activity against Cryptococcus neoformans ATCC 32264. A digest of the protocol: as §1
The subject of a further assay is Aspergillus fumigatus. Put plainly: Antifungal activity against Aspergillus fumigatus ATCC 26934. The method, boiled down:
(§2)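 Broth microdilution per CLSI M38-A2 in RPMI-1640 with MOPS at pH 7.0. Inoculum 1-5 × 10^3 CFU/mL, with twofold compound dilutions spanning 250-0.24 µg/ml (final DMSO <1%). Plates incubated at 35 °C, moist and dark, and read when the control fungus had grown. MIC is total growth inhibition. MFC comes from subculturing clear wells in duplicate onto SDA.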

In another assay the test system is Aspergillus flavus. The assay is described as follows: Antifungal activity against Aspergillus flavus ATCC 9170. The method, boiled down: as §2
The subject of another assay is Aspergillus niger. The assay is described as follows: Antifungal activity against Aspergillus niger ATCC 9029. The method, boiled down:
as §2

The test system of a further assay is Nannizzia gypsea. The assay is described as follows: Antifungal activity against Microsporum gypseum C 115 2000. A digest of the protocol:
(§3)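 Dermatophytes tested by CLSI M38-A2 microdilution in MOPS-buffered RPMI-1640 at pH 7.0. Inoculum 1-5 × 10^3 CFU/mL; compounds 250 to 0.24 µg/ml in twofold steps, final DMSO <1%. Incubated at 28 °C in a moist, dark chamber and read according to control growth. MIC is the lowest concentration with complete inhibition. MFC is the lowest concentration with no growth after duplicate subculture on SDA.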

Another assay has as its system Trichophyton rubrum. The assay is described as follows: Antifungal activity against Trichophyton rubrum C 113 2000. The method, boiled down:
as §3

In assay [1] the test system is Trichophyton mentagrophytes. The assay is described as follows: Antifungal activity against Trichophyton mentagrophytes ATCC 9972. A digest of the protocol:
as §3

Broadly, the MFC is the lowest tested concentration that kills the fungus rather than only halting it. Lower therefore signals more potent killing. For orientation: MIC means the lowest concentration found to suppress growth. Low values mean inhibition by little substance, high ones a need for much substance. Turning to `O=C1C(c2ccccc2)=C(c2ccccc2)C(=O)N1CCCc1ccccc1`, the MFC against Candida albicans, against Candida tropicalis, in the assay on Saccharomyces cerevisiae, in the assay on Cryptococcus neoformans, against Aspergillus fumigatus and against Aspergillus flavus was above 250 µg/mL throughout. Also, the MFC (in the assay with Aspergillus niger; in the assay on Nannizzia gypsea; against Trichophyton rubrum; in assay [1]) was above 250 µg/mL in each case. Besides, the MIC against Candida albicans, against Candida tropicalis, in the assay with Saccharomyces cerevisiae, with Cryptococcus neoformans, in the assay with Aspergillus fumigatus and in the assay with Aspergillus flavus was above 250 µg/mL throughout. The MIC (against Aspergillus niger; against Nannizzia gypsea; in the assay on Trichophyton rubrum; in [1]) was above 250 µg/mL throughout.

For the compound `O=C1C(Cl)=C(Cl)C(=O)N1c1ccccc1`, the minimal fungicidal concentration (MFC) with Candida albicans, against Candida tropicalis, against Saccharomyces cerevisiae, with Cryptococcus neoformans, against Aspergillus fumigatus and against Aspergillus flavus was above 250 µg/mL each time. For the same compound, the MFC (in the assay with Aspergillus niger; against Nannizzia gypsea; in the assay on Trichophyton rubrum; in [1]) was above 250 µg/mL in each case. The MIC against Candida albicans, against Candida tropicalis, in the assay on Saccharomyces cerevisiae, in the assay on Cryptococcus neoformans, against Aspergillus fumigatus and in the assay on Aspergillus flavus was above 250 µg/mL each time. For the same compound, the MIC (in the assay with Aspergillus niger; in the assay on Nannizzia gypsea; with Trichophyton rubrum; in [1]) was above 250 µg/mL throughout.

For the compound `CC1=C(C)C(=O)N(Cc2ccccc2)C1=O`, the MFC against Candida albicans is above 250 µg/mL; against Candida tropicalis, above 250 µg/mL; with Saccharomyces cerevisiae it was above 250 µg/mL; with Cryptococcus neoformans it was 250 µg/mL (≈ 1160 µM); in the assay on Aspergillus fumigatus, above 250 µg/mL; against Aspergillus flavus it was above 250 µg/mL. Also, the MFC against Aspergillus niger was above 250 µg/mL; against Nannizzia gypsea, 250 µg/mL (≈ 1160 µM); in the assay with Trichophyton rubrum it was 125 µg/mL (≈ 581 µM); in assay [1], 250 µg/mL (≈ 1160 µM). In addition, the MIC against Candida albicans is 125 µg/mL (≈ 581 µM); in the assay with Candida tropicalis, 125 µg/mL (≈ 581 µM); against Saccharomyces cerevisiae, 250 µg/mL (≈ 1160 µM); with Cryptococcus neoformans, 125 µg/mL (≈ 581 µM); in the assay with Aspergillus fumigatus it was above 250 µg/mL; in the assay with Aspergillus flavus, above 250 µg/mL. In addition, the MIC against Aspergillus niger was above 250 µg/mL; in the assay with Nannizzia gypsea, 125 µg/mL (≈ 581 µM); with Trichophyton rubrum, 62.5 µg/mL (≈ 290 µM); in assay [1] it was 125 µg/mL (≈ 581 µM).

For `CC1=C(C)C(=O)N(CCc2ccccc2)C1=O`, the MFC with Candida albicans, with Candida tropicalis, against Saccharomyces cerevisiae, against Cryptococcus neoformans, in the assay on Aspergillus fumigatus and against Aspergillus flavus was above 250 µg/mL each time. Moreover, the minimal fungicidal concentration (MFC) with Aspergillus niger is above 250 µg/mL; against Nannizzia gypsea, above 250 µg/mL; in the assay with Trichophyton rubrum it was 250 µg/mL (≈ 1090 µM); in assay [1] it was above 250 µg/mL. The MIC against Candida albicans is above 250 µg/mL; in the assay on Candida tropicalis it was above 250 µg/mL; in the assay on Saccharomyces cerevisiae it was above 250 µg/mL; against Cryptococcus neoformans it was 250 µg/mL (≈ 1090 µM); in the assay on Aspergillus fumigatus it was above 250 µg/mL; with Aspergillus flavus, above 250 µg/mL. For the same compound, the MIC in the assay on Aspergillus niger was above 250 µg/mL; against Nannizzia gypsea it was 250 µg/mL (≈ 1090 µM); in the assay with Trichophyton rubrum it was 62.5 µg/mL (≈ 273 µM); in [1], 250 µg/mL (≈ 1090 µM).

As for `CC1=C(C)C(=O)N(CCCc2ccccc2)C1=O`, the minimum fungicidal concentration (MFC) against Candida albicans is above 250 µg/mL; against Candida tropicalis it was above 250 µg/mL; with Saccharomyces cerevisiae, above 250 µg/mL; with Cryptococcus neoformans, 250 µg/mL (≈ 1030 µM); against Aspergillus fumigatus, above 250 µg/mL; against Aspergillus flavus it was above 250 µg/mL. Further, the MFC was above 250 µg/mL against Aspergillus niger, 250 µg/mL (≈ 1030 µM) against Nannizzia gypsea, 250 µg/mL (≈ 1030 µM) in the assay on Trichophyton rubrum and above 250 µg/mL in [1]. Besides, the MIC was above 250 µg/mL with Candida albicans; above 250 µg/mL with Candida tropicalis; above 250 µg/mL in the assay on Saccharomyces cerevisiae; 125 µg/mL (≈ 514 µM) against Cryptococcus neoformans; above 250 µg/mL with Aspergillus fumigatus; above 250 µg/mL against Aspergillus flavus. In addition, the MIC against Aspergillus niger was above 250 µg/mL; in the assay with Nannizzia gypsea, 125 µg/mL (≈ 514 µM); in the assay on Trichophyton rubrum, 62.5 µg/mL (≈ 257 µM); in assay [1] it was 250 µg/mL (≈ 1030 µM).

Turning to `CC1=C(C)C(=O)N(CCCCc2ccccc2)C1=O`, the MFC with Candida albicans, in the assay with Candida tropicalis, against Saccharomyces cerevisiae, against Cryptococcus neoformans, in the assay on Aspergillus fumigatus and against Aspergillus flavus was above 250 µg/mL throughout. Further, the MFC is above 250 µg/mL against Aspergillus niger, above 250 µg/mL in the assay on Nannizzia gypsea, 250 µg/mL (≈ 972 µM) in the assay with Trichophyton rubrum and above 250 µg/mL in assay [1]. For the same compound, the MIC with Candida albicans, in the assay with Candida tropicalis, against Saccharomyces cerevisiae, in the assay on Cryptococcus neoformans, against Aspergillus fumigatus and in the assay on Aspergillus flavus was above 250 µg/mL in each case. The MIC with Aspergillus niger is above 250 µg/mL; with Nannizzia gypsea, 250 µg/mL (≈ 972 µM); in the assay with Trichophyton rubrum it was 125 µg/mL (≈ 486 µM); in assay [1] it was 125 µg/mL (≈ 486 µM).

With `O=C1C(c2ccccc2)=C(c2ccccc2)C(=O)N1c1ccccc1`, the MFC with Candida albicans, with Candida tropicalis, in the assay with Saccharomyces cerevisiae, in the assay with Cryptococcus neoformans, in the assay with Aspergillus fumigatus and against Aspergillus flavus was above 250 µg/mL each time. In addition, the MFC (against Aspergillus niger; against Nannizzia gypsea; against Trichophyton rubrum; in assay [1]) was above 250 µg/mL in each case. Besides, the MIC against Candida albicans, in the assay on Candida tropicalis, in the assay on Saccharomyces cerevisiae, in the assay on Cryptococcus neoformans, against Aspergillus fumigatus and against Aspergillus flavus was above 250 µg/mL in each case. In addition, the MIC (against Aspergillus niger; in the assay with Nannizzia gypsea; in the assay on Trichophyton rubrum; in assay [1]) was above 250 µg/mL in each case.

As for `O=C1C(c2ccccc2)=C(c2ccccc2)C(=O)N1Cc1ccccc1`, the MFC against Candida albicans, in the assay on Candida tropicalis, against Saccharomyces cerevisiae, in the assay on Cryptococcus neoformans, against Aspergillus fumigatus and in the assay on Aspergillus flavus was above 250 µg/mL throughout. Moreover, the MFC (with Aspergillus niger; with Nannizzia gypsea; with Trichophyton rubrum; in [1]) was above 250 µg/mL in each case. For the same compound, the MIC against Candida albicans, against Candida tropicalis, in the assay on Saccharomyces cerevisiae, against Cryptococcus neoformans, in the assay with Aspergillus fumigatus and in the assay on Aspergillus flavus was above 250 µg/mL throughout. The MIC (in the assay on Aspergillus niger; in the assay with Nannizzia gypsea; in the assay with Trichophyton rubrum; in assay [1]) was above 250 µg/mL in each case.

As to `O=C1C(c2ccccc2)=C(c2ccccc2)C(=O)N1CCc1ccccc1`, the MFC against Candida albicans, against Candida tropicalis, against Saccharomyces cerevisiae, with Cryptococcus neoformans, in the assay with Aspergillus fumigatus and in the assay on Aspergillus flavus was above 250 µg/mL throughout. In addition, the MFC (in the assay with Aspergillus niger; against Nannizzia gypsea; with Trichophyton rubrum; in [1]) was above 250 µg/mL throughout. Moreover, the minimal inhibitory concentration (MIC) in the assay with Candida albicans, against Candida tropicalis, against Saccharomyces cerevisiae, in the assay with Cryptococcus neoformans, in the assay on Aspergillus fumigatus and in the assay with Aspergillus flavus was above 250 µg/mL throughout. The MIC (against Aspergillus niger; in the assay with Nannizzia gypsea; with Trichophyton rubrum; in assay [1]) was above 250 µg/mL in each case.

For `CC1=C(C)C(=O)N(c2ccccc2)C1=O`, the MFC against Candida albicans was above 250 µg/mL; with Candida tropicalis, above 250 µg/mL; against Saccharomyces cerevisiae, above 250 µg/mL; with Cryptococcus neoformans, 250 µg/mL (≈ 1240 µM); in the assay with Aspergillus fumigatus, above 250 µg/mL; against Aspergillus flavus it was above 250 µg/mL. Also, the MFC is above 250 µg/mL with Aspergillus niger, above 250 µg/mL in the assay with Nannizzia gypsea, 125 µg/mL (≈ 621 µM) with Trichophyton rubrum and 250 µg/mL (≈ 1240 µM) in assay [1]. Moreover, the MIC against Candida albicans is above 250 µg/mL; with Candida tropicalis it was above 250 µg/mL; with Saccharomyces cerevisiae it was above 250 µg/mL; against Cryptococcus neoformans, 125 µg/mL (≈ 621 µM); against Aspergillus fumigatus, above 250 µg/mL; with Aspergillus flavus it was above 250 µg/mL. Further, the MIC was above 250 µg/mL against Aspergillus niger, 250 µg/mL (≈ 1240 µM) in the assay on Nannizzia gypsea, 62.5 µg/mL (≈ 311 µM) against Trichophyton rubrum and 125 µg/mL (≈ 621 µM) in assay [1].

Take `CN(C/C=C/C#CC(C)(C)C)Cc1cccc2ccccc12` [TERBINAFINE]: the minimal fungicidal concentration (MFC) against Nannizzia gypsea amounted to 0.06 µg/mL (≈ 0.206 µM); with Trichophyton rubrum, 0.03 µg/mL (≈ 0.103 µM); in [1] it was 0.06 µg/mL (≈ 0.206 µM). Further, the minimal inhibitory concentration (MIC) turned out to be 0.03 µg/mL (≈ 0.103 µM) with Nannizzia gypsea, 0.01 µg/mL (≈ 0.0343 µM) in the assay with Trichophyton rubrum and 0.03 µg/mL (≈ 0.103 µM) in assay [1].
